# From PubChem BioAssay AID1381 (University of Pittsburgh Molecular Library Screening Center, 2008)
# Out of some 220,000 compounds screened, about 1,000 (0.45%) were called active.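 How the source made its calls: active means plate z-score of nuclear minus cytoplasmic receptor signal below a set negative limit, without overly bright fluorescence or cell loss (cut at about -3.5 in these data, passing the limit was not always enough); inactive means the rest, inconclusive results apart.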 This excerpt belongs to a sample that is enriched for actives.
# Experiment: inhibitors of GR-EGFP nuclear translocation, primary screen, dynein cargo transport inhibitor project, imaging, high-content, 3617.4 mouse cells (AID 1381)
# Conditions: stimulated with dexamethasone, 1 µM
# In short: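 medium = tetracycline-free induction medium containing charcoal-stripped FBS | probe or stimulus = dexamethasone, 1.0 µM final | timing = 48 h induction, then 1 h compound, then 30 min agonist, 37 °C | detection = automated 10x imaging of fixed Hoechst-stained cells | read-out basis = nuclear versus cytoplasmic GR-EGFP signal, averaged per well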
# [1] = measured here: cell count per field, at 50 µM
# [2] = measured here: cytoplasmic GR-EGFP intensity, at 50 µM, stronger effect = higher value
# [3] = measured here: nuclear GR-EGFP intensity, at 50 µM, stronger effect = lower value
# [4] = measured here: cell count per field, at 20 µM
# [5] = measured here: cytoplasmic GR-EGFP intensity, at 20 µM, stronger effect = higher value
# [6] = measured here: nuclear GR-EGFP intensity, at 20 µM, stronger effect = lower value
SMILES,"z-score (at 50 µM, stronger effect = lower value)",z-score [1],z-score [2],z-score [3],"z-score (at 20 µM, stronger effect = lower value)",z-score [4],z-score [5],z-score [6]
Cc1cc(SCC(=O)c2ccccc2)nc(SCC(=O)c2ccccc2)n1,,,,,3.42 (inactive),-0.936,-0.199,-0.0972
C/C(CC(=O)Nc1cccc(C(F)(F)F)c1)=N\NC(=O)C(=O)NCC(C)C,,,,,-0.981 (inactive),0.594,-0.237,-0.369
CCOC(=O)C1(S(=O)(=O)c2ccccc2)CCN(Cc2ccccc2)CC1,,,,,-0.25 (inactive),0.352,-0.189,0.556
Cc1ccc(/C=N/NC(=S)NC2CCCCC2)o1,,,,,-0.738 (inactive),-0.0991,-0.777,-0.608
CS(=O)(=O)c1ccc(Cl)c(NC(=O)Nc2ccccc2)c1,,,,,1.27 (inactive),-0.472,-0.245,0.728
O=C(Nc1ccc(F)cc1)c1cccnc1N1CCOCC1,0.0462 (inactive),1.37,-0.00933,0.174,,,,
O=C1/C(=C/c2ccc3c(c2)OCO3)CCC/C1=C\c1ccc2c(c1)OCO2,,,,,0.645 (inactive),-1.87,1.28,0.356
CC1=C/C(=N\OS(=O)(=O)c2ccccc2)C=CC1=O,-4.5 (active),-1.11,1.28,-2.71,,,,
O=C(c1cccs1)N1CCN(C(=O)N2CCOCC2)CC1,,,,,-0.705 (inactive),0.766,-0.299,-0.226
Cc1ccc(CN2CCN(Cc3ccc(OCCO)cc3)CC2CCO)o1 (stereo not drawn),,,,,0.361 (inactive),0.953,-0.289,-0.03
CCC1=C/C(=C\c2ccc3c(c2)OCO3)C(=O)S1,,,,,-3.72 (active),0.295,0.919,-1.39
CCCCCCc1cc2cc(-c3nnc(-c4cccc(OC)c4)o3)c(=O)oc2cc1O,-2.6 (inactive),-0.146,22.1,2.79,,,,
CC1(C)CCSC(/C=C/c2ccccc2)=N1,,,,,-6.85 (active),1.01,1.09,-2.95
NNC(=O)c1ccc(Cl)cc1Cl,,,,,0.203 (inactive),-0.823,-0.243,0.206
Brc1ccc2c(c1)[C@H]1OCC[C@H]1[C@@H](c1cccs1)N2,,,,,1.51 (inactive),-1.61,-0.149,1.53
COc1ccc(C(=O)NCC(=O)N/N=C/c2ccc([N+](=O)[O-])o2)cc1OC,,,,,-4.33 (active),0.928,0.52,-1.68
CC(=O)Cn1ncc(N2CCOCC2)c(Br)c1=O,,,,,1.61 (inactive),-0.679,-0.251,0.837
CCOc1ccc(C(=O)NC2CCN(CC(=O)NCc3cccs3)CC2)cc1,,,,,-1.07 (inactive),-0.199,-0.19,-0.737
O=C(NCc1cccnc1)c1cccc(-c2cc3ccccc3oc2=O)c1,,,,,-0.31 (inactive),0.631,-0.22,-0.235
CSCCC(NC(=O)COc1ccccc1)C(=O)Nc1ccc(C)cc1 (stereo not drawn),,,,,0.137 (inactive),0.845,0.202,0.24
CC(=O)Nc1ccccc1OC(=O)N1CCOCC1,-0.424 (inactive),0.445,-0.192,-0.0276,,,,
CCOC(=O)c1cnc2[nH]c3ccccc3n2c1=O,,,,,-0.506 (inactive),-0.246,0.0235,-0.197
